# The list is not random: actives were taken first. Their share in the collection is about 2.6%.
# HCV core dimer = HCV core protein dimerization inhibition; inhibition, % at 5 µM; AID 1899; TR-FRET GST/Flag-core106 dimerization, 1536-well; actives 0.33% (n = 300,000);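 active = inhibition above the mean of all tested compounds plus 3 SD, set per screening campaign, cut at about 45% in these data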
#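 Assay system: Tagged HCV core106 pair (GST and Flag) | Buffer or medium: KF-containing HEPES buffer, pH 7.45, DTT, CHAPS, BSA | Also added: Eu donor and XL665 acceptor anti-tag antibodies | Dosing: One concentration, 5 µM, in 0.5% DMSO | Timing: 4 h at 22.5 °C | Technique: TR-FRET 671 and 617 nm emission | Repeats: Singlicate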
# ABHD5 PLIN5 PPI = inhibitors of human ABHD5-perilipin-5 interaction; Split G. princeps luciferase complementation, luminescence, 4 h; actives 0.78% (n = 360,000); inhibition, % at 4 µM; AID 602281; Q00G26+Q8WTS1;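 active = inhibition above the mean inhibition across every tested compound plus 3 SD, cut at about 22% in these data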;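 also: 0% = DMSO only wells and the 100% control is not disclosed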
# rCAG RNA binder = molecules binding r(CAG) RNA repeats | actives 1.3% (n = 370,000) | r(CAG) RNA repeat, TO-PRO-1 dye displacement fluorescence | inhibition, % at 3 µM | AID 651821;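 active = inhibition above the plate cutoff, the mean of all test compounds on that plate plus 3 SD, cut at about 35% in these data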;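 also: 0% = DMSO alone and 100% = 100 µM mitoxantrone as full dye displacement; higher means more dye released from RNA so lower well fluorescence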
# NadD inh = NadD (S. aureus) enzyme inhibition; purified NadD enzyme, colorimetric absorbance read-out; inhibition, % at 20 µM; actives 0.78% (n = 360,000); in the data active = inhibition above about 26%
# ABHD5-PLIN5 conf = ABHD5-PLIN5 interaction inhibition, confirmed; shares compounds with ABHD5 PLIN5 PPI; biochemical ABHD5-PLIN5 interaction, luminescence; inhibition, % at 4 µM; actives 67% (n = 2,200); in the data active = inhibition above about 23%;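 also: 0% = DMSO vehicle wells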
# HNF4 split-luc = counter-screen for ABHD5-PLIN5 inhibitors: HNF4 split-luciferase. shares compounds with ABHD5 PLIN5 PPI. HNF4 dimerization, luminescence, biochemical. inhibition, % at 4 µM. actives 77% (n = 2,200);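 active = mean inhibition across replicate wells exceeding the computed hit threshold, cut at about 13% in these data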;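 also: light from luciferase halves that rejoin when HNF4 fusion proteins dimerize; 0% = DMSO only wells and the 100% control is not given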
# Target sequence (P41235 whole entry, looked up, the tested form may be a part): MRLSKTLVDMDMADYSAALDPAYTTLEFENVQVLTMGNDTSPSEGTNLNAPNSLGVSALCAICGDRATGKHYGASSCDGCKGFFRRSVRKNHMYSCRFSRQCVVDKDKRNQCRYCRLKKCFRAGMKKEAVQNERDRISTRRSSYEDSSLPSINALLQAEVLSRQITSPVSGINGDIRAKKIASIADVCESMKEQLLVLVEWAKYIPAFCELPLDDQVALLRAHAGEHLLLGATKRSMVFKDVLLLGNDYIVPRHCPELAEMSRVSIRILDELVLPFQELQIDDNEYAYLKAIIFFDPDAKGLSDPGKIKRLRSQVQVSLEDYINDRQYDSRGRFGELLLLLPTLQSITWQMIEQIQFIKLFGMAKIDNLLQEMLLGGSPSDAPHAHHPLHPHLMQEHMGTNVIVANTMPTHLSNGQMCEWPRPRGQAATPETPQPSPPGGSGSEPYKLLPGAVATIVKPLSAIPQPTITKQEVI
# * hit, by the source's call; nt = no result given.
SMILES,HCV core dimer,ABHD5 PLIN5 PPI,rCAG RNA binder,NadD inh,ABHD5-PLIN5 conf,HNF4 split-luc
O=C1NC(=O)N(c2ccccc2)C(=O)/C1=C/c1ccoc1,7,4,-8,1,nt,nt
O=C1NC(=S)NC(=O)C1=Cc1cccn1-c1ccc(O)cc1,nt,24*,18,20,91*,95*
O=C(NC1CCCCC1)Oc1cc2oc(=O)sc2cc1Cl,-8,69*,21,-4,-39,14*
C=CCN1C(=O)NC(=O)/C(=C\c2ccc(-c3ccccc3[N+](=O)[O-])o2)C1=O,2,40*,14,23,84*,82*
COP(=O)(OC)OC=C(Cl)Cl,nt,nt,2,nt,nt,nt
CC/C(=N\Nc1ccccc1)c1c(O)n(-c2ccccc2)c(=O)[nH]c1=O,0,25*,2,8,16,19*
CC1CC(OP(O)(=S)c2ccc(N(C)C)cc2NC(=O)c2cccs2)CC(C)(C)C1 (configuration not stated),8,2,22,19,nt,nt
Cc1cc(N2C(=O)C3CCCN3C2c2sccc2C)no1 (configuration not stated),-1,-4,0,0,nt,nt
COC(=O)C1=C(c2ccc(-c3ccccc3)c(F)c2)C[C@@H]2CC[C@H]1N2C(=O)NCc1cccc2ccccc12,nt,-6,3,9,nt,nt
Cc1ccc(/C=C2\C(=O)NC(=S)N(c3ccc(F)cc3)C2=O)o1,nt,1,26,6,nt,nt
COc1ccc(CCNC(=O)c2c(N)n(CCN3CCOCC3)c3nc4ccccc4nc23)cc1OC,-5,25*,3,-10,16,3
O=C(Nc1ccc(C(=O)O)cc1)Oc1ccc(N(CCCl)CCCl)cc1,nt,3,3,4,nt,nt
Cc1ccccc1CN1Cc2cnnn2-c2ccccc2C1C#N (configuration not stated),nt,74*,2,5,96*,96*
O=C1NC(=O)N(c2ccccc2)C(=O)/C1=C\c1ccccc1[N+](=O)[O-],-8,24*,2,1,78*,80*
O=C(NC(Cc1ccccc1)P(=O)(O)Oc1ccccc1)OCc1ccccc1 (configuration not stated),nt,nt,6,nt,nt,nt
CCOC(=O)c1c(N)n(Cc2ccco2)c2nc3ccccc3nc12,0,-8,1,0,nt,nt
Cc1c(C=C2C(=O)N(C)C(=O)N(C)C2=O)c(=O)n(-c2ccccc2)n1C,-4,36*,-5,6,12,51*
O=C1CN(O)C(c2ccccc2)=c2cc(Cl)ccc2=N1,0,-9,2,1,nt,nt
O=C(c1ccc(CS(=O)(=O)c2ccccc2)o1)N1CCC2(CC1)OCCO2,2,-2,5,1,nt,nt
Cc1ccc(N2C(=O)NC(=O)/C(=C/c3cnc(-c4ccccc4)nc3)C2=O)cc1C,3,33*,19,7,87*,73*
CCOc1cc(C=C2C(=O)NC(=S)NC2=O)ccc1O,nt,-2,0,1,nt,nt
Cc1cccc(-n2c(O)c(C)c(=O)[nH]c2=S)c1,nt,-9,1,-1,nt,nt
CN1C(=O)C(=Cc2ccc(OCC(=O)Nc3ccccc3)cc2)C(=O)N(C)C1=O,4,50*,nt,2,12,28*
CCN(CC)c1ccc(CC2C(=O)N(C)C(=O)N(C)C2=O)cc1,-3,-3,nt,0,nt,nt
CCCCn1c(NC(=O)c2ccco2)c(C(=O)OCC)c2nc3ccccc3nc21,-3,31*,1,15,41*,62*
SMILES,HCV core dimer,ABHD5 PLIN5 PPI,rCAG RNA binder,NadD inh,ABHD5-PLIN5 conf,HNF4 split-luc
O=C1NC(=O)N(c2ccc3c(c2)OCO3)C(=O)/C1=C\c1ccsc1,4,25*,4,5,66*,56*
COc1ccc2nc(-c3ccc(CN4CCC(n5nnc6ccccc65)CC4)cc3)c(-c3ccccc3)nc2c1,nt,nt,10,nt,nt,nt
O=C(CNC(=O)OCc1ccccc1)NC(Cc1ccccc1)P(=O)(Oc1ccccc1)Oc1ccccc1 (configuration not stated),nt,nt,6,nt,nt,nt
O=C1NC(=O)N(c2ccccc2)C(=O)/C1=C/c1coc2ccc(O)cc2c1=O,6,37*,10,4,90*,88*
COCCNC(=O)Cn1cc(/C=C2\C(=O)NC(=O)N(c3ccccc3F)C2=O)c2ccccc21,2,14,-3,3,nt,nt
Brc1ccc2c(c1)C(OC1CN3CCC1CC3)c1ccccc1CS2 (configuration not stated),-18,29*,10,6,11,12*
C=C1C(=O)O[C@@H]2C[C@@H](C)[C@@H]3C=CC(=O)[C@@]3(C)[C@@H](O)[C@H]12,4,82*,3,-4,91*,90*
COC(=O)C1C(c2ccc(F)cc2)CC2CCC1N2C (configuration not stated),nt,nt,1,nt,nt,nt
CC(C)C(NC(=O)OCc1ccccc1)P(=O)(Oc1ccccc1)Oc1ccccc1 (configuration not stated),nt,nt,3,nt,nt,nt
Cc1ccccc1-n1c(O)c(C(c2ccncc2)c2c(O)n(-c3ccccc3C)c(=O)[nH]c2=O)c(=O)[nH]c1=O,-9,26*,1,1,55*,66*
COC(=O)C1=Nc2ccccc2/C1=C\c1c(O)n(-c2ccc(Br)cc2)c(=O)[nH]c1=O,0,19,24,21,nt,nt
Cc1ccc(S(=O)(=O)N2Cc3cc(-c4ccccc4)ccc3-n3nncc3C2)cc1,nt,-14,2,6,nt,nt
CN1C(=O)C(=Cc2ccccc2OS(=O)(=O)c2ccccc2)C(=O)N(C)C1=O,0,45*,1,5,76*,74*
O=C1NC(=O)N(c2ccc(Cl)cc2)C(=O)/C1=C/c1coc2ccc(O)cc2c1=O,12,25*,12,3,87*,81*
O=C(NC(=S)N1C[C@H]2C[C@H](C1)c1cccc(=O)n1C2)c1ccc(Cl)cc1Cl,4,-2,0,0,nt,nt
S=P(Nn1cnnc1)(c1ccccc1)c1ccccc1,-6,30*,-1,-2,3,3
Nc1c(C(=O)NCc2ccco2)c2nc3ccccc3nc2n1Cc1ccccc1,22,25*,20,17,35*,36*
Cc1cc(C)cc(N2C(=O)NC(=O)/C(=C\c3cccn3-c3ccccc3)C2=O)c1,0,25*,10,8,58*,70*
CN(C)c1ccc(/C=C/c2cc[n+](C)c3ccccc23)cc1,nt,23*,17,1,31*,30*
O=C1NC(=O)N(c2ccc3c(c2)OCO3)C(=O)/C1=C\c1ccc(-c2ccccc2C(=O)O)o1,0,30*,6,3,78*,89*
